Consider 24 compounds from ChEMBL document CHEMBL1806414, “Synthesis and anticonvulsant activity of 7-phenyl-6,7-dihydro-[1,2,4]triazolo[1,5-a]pyrimidin-5(4H)-ones and their derivatives” (Eur J Med Chem, 2011).

The source made the active and inactive calls. The rule behind the calls is not given here.

For series [1], the system named is Mus musculus. Put plainly: Anticonvulsant activity in Kunming mouse assessed as protection against maximal electric shock-induced seizures at 300 mg/kg, ip measured after 4 hrs. Format: functional, organism-based. Further details: dose 300 mg/kg. The essentials:
(§1)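 KunMing mice (18–22 g), compounds dissolved in DMSO, given i.p. at 30, 100 and 300 mg/kg, three mice per dose. Current applied through corneal electrodes for 0.2 s at 0.5 h and 4 h after dosing. Protection is abolition of tonic hind-leg extension, scored as protected/tested.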

Series [2] relates to Mus musculus. The experiment in a line: Anticonvulsant activity in Kunming mouse assessed as protection against maximal electric shock-induced seizures at 30 mg/kg, ip measured after 4 hrs. The class given is functional, organism-based. More on the design: dose 30 mg/kg. The essentials:
as §1

Series [3] deals with Mus musculus. The experiment in a line: Anticonvulsant activity in Kunming mouse assessed as protection against maximal electric shock-induced seizures at 30 mg/kg, ip measured after 0.5 hrs. Format: functional, organism-based. More on the design: dose 30 mg/kg. The essentials: as §1
Series [4] concerns Mus musculus. The experiment in a line: Anticonvulsant activity in Kunming mouse assessed as protection against maximal electric shock-induced seizures at 100 mg/kg, ip measured after 4 hrs. Format: functional, organism-based. Further details: dose 100 mg/kg. The essentials:
as §1

For series [5], the system named is Mus musculus. Put plainly: Anticonvulsant activity in Kunming mouse assessed as protection against maximal electric shock-induced seizures at 100 mg/kg, ip measured after 0.5 hrs. More on the design: dose 100 mg/kg. Format: functional, organism-based. A digest of the protocol: as §1
In series [6] the test system is Mus musculus. Put plainly: Neurotoxicity in Kunming mouse at 100 mg/kg, ip after 4 hrs. Further details: dose 100 mg/kg, route intraperitoneal. Format: toxicity, organism-based. The note with it: in vivo. The essentials: (§2)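 Rotarod neurotoxicity in KunMing mice (18–22 g) trained on a 3.2 cm diameter rod at 10 rpm. Compounds in DMSO were given i.p. at 30, 100 and 300 mg/kg, three mice per dose, and tested at 0.5 h and 4 h after dosing.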

For series [7], the species on record is Mus musculus. Put plainly: Protective index, ratio of TD50 for neurotoxicity in Kunming mouse to ED50 for inhibition of MES-induced seizures in Kunming mouse. The class given is functional.
In series [8] the test system is Mus musculus. Put plainly: Neurotoxicity in Kunming mouse at 300 mg/kg, ip after 4 hrs. Format: toxicity, organism-based. Further details: dose 300 mg/kg, route intraperitoneal. The note with it: in vivo. The essentials:
as §2

Series [9] relates to Mus musculus. The experiment in a line: Anticonvulsant activity against maximal electric shock-induced seizures in ip dosed Kunming mouse assessed as median effective dose. The class given is functional. A digest of the protocol: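 Phase-II MES test in KunMing mice (18–22 g), DMSO vehicle, corneal electrode stimulus 0.2 s. Groups of 10 mice got a range of i.p. doses until at least three points fell within 10–90% seizure protection, giving the median effective dose. Endpoint is abolition of tonic hind-leg extension.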

For series [10], the system named is Mus musculus. Put plainly: Anticonvulsant activity in Kunming mouse assessed as protection against maximal electric shock-induced seizures at 300 mg/kg, ip measured after 0.5 hrs. Format: functional, organism-based. More on the design: dose 300 mg/kg. A digest of the protocol:
as §1

Series [11] in a line: Neurotoxicity in ip dosed Kunming mouse by rotarod test. The class given is toxicity, organism-based. The following applies: in vivo. A digest of the protocol:
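Phase-II rotarod test in KunMing mice trained on a 3.2 cm rod at 10 rpm, DMSO vehicle. Groups of 10 mice got graded i.p. doses until at least three points fell within 10–90% minimal neurotoxicity, giving the median toxic dose.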
A general note: The rotarod test checks motor coordination on a turning rod.

Series [12] concerns Mus musculus. The experiment in a line: Neurotoxicity in Kunming mouse at 100 mg/kg, ip after 0.5 hrs. The class given is toxicity, organism-based. Further details: dose 100 mg/kg, route intraperitoneal. The following applies: in vivo. The essentials: as §2
Series [13] deals with Mus musculus. Put plainly: Neurotoxicity in Kunming mouse at 300 mg/kg, ip after 0.5 hrs. The class given is toxicity, organism-based. More on the design: dose 300 mg/kg, route intraperitoneal. The following applies: in vivo. A digest of the protocol:
as §2

`O=C1CC(c2cccc(F)c2)n2ncnc2N1` (centres undefined): the outcome in the series with Mus musculus [1], in the series on Mus musculus [2], with Mus musculus [3], with Mus musculus [4] and in the series on Mus musculus [5] was inactive.
Turning to `O=C1CC(c2cccc(Cl)c2)n2ncnc2N1` (centres undefined), the result in the series with Mus musculus [1], in the series with Mus musculus [2], in the series on Mus musculus [3] and in the series with Mus musculus [4] was inactive. Besides, the Activity entry with Mus musculus [6], in the series with Mus musculus [8] and in the series on Mus musculus [12] was “Non-toxic” in each case. Besides, the “Ratio TD50/ED50” value in the series listed under Mus musculus [7] stood at 11.2. Also, in the series on Mus musculus [9], the ED50 amounted to 47.3 mg/kg. The outcome in the series with Mus musculus [10] and with Mus musculus [5] was Active. The compound also returned a TD50 in series [11] of 528 mg/kg.
Take `CCC1(c2ccccc2)C(=O)NC(=O)NC1=O` [PHENOBARBITAL]: the median effective dose (ED50) in the series on Mus musculus [9] is 21.8 mg/kg.
For the compound `O=C1CC(c2ccccc2)n2ncnc2N1Cc1ccccc1` (centres undefined), the result with Mus musculus [1], with Mus musculus [2], with Mus musculus [3] and in the series on Mus musculus [4] was inactive.
Consider `O=C1CC(c2ccccc2Cl)n2ccnc2N1` (centres undefined), for which the outcome in the series with Mus musculus [1], in the series with Mus musculus [2], in the series on Mus musculus [3] and in the series with Mus musculus [4] was inactive. Besides, the outcome in the series on Mus musculus [10] was Active.
As to `O=C1CC(c2ccccc2)n2ncnc2N1` (centres undefined), the result in the series with Mus musculus [1], in the series on Mus musculus [2], with Mus musculus [3] and in the series with Mus musculus [4] was inactive. The Activity result in the series on Mus musculus [6], with Mus musculus [8] and in the series with Mus musculus [12] was “Non-toxic” each time. Besides, the “Ratio TD50/ED50” value in the series listed under Mus musculus [7] is reported as 10.5. Moreover, the ED50 in the series on Mus musculus [9] is 51.9 mg/kg. Also, the outcome in the series on Mus musculus [10] and with Mus musculus [5] was Active. The TD50 in [11] is 548 mg/kg.
For `O=C1CC(c2ccccc2Br)n2c(nc3ccccc32)N1` (centres undefined), the outcome in the series with Mus musculus [1], with Mus musculus [2], with Mus musculus [3], with Mus musculus [10], in the series with Mus musculus [4] and with Mus musculus [5] was inactive.
As for `O=C1CC(c2ccccc2)n2nccc2N1` (centres undefined), the outcome in the series on Mus musculus [1], in the series on Mus musculus [2] and with Mus musculus [4] was inactive. Besides, the Activity result in the series with Mus musculus [6] was “Non-toxic”; with Mus musculus [8] it was “Non-toxic”; in the series on Mus musculus [13] it was “Toxic”. Also, the “Ratio TD50/ED50” value in the series listed under Mus musculus [7] stood at 2.5. In addition, in the series on Mus musculus [9], the 50% effective dose (ED50) worked out at 47.3 mg/kg. Also, the result in the series with Mus musculus [10] and in the series with Mus musculus [5] was Active. For the same compound, in series [11], the TD50 turned out to be 118 mg/kg.
As for `CCCCCCN1C(=O)CC(c2ccccc2)n2ncnc21` (centres undefined), the outcome in the series on Mus musculus [1], with Mus musculus [2], in the series on Mus musculus [3] and in the series on Mus musculus [4] was inactive.
Take `O=C1CC(c2ccc(Cl)cc2)n2ncnc2N1` (centres undefined): the result with Mus musculus [1], with Mus musculus [2], in the series with Mus musculus [3] and with Mus musculus [4] was inactive. The outcome in the series on Mus musculus [10] was Active.
As to `O=C1CC(c2ccccc2F)n2ccnc2N1` (centres undefined), the result in the series on Mus musculus [1], in the series on Mus musculus [2], with Mus musculus [3] and in the series with Mus musculus [4] was inactive. The Activity result in the series with Mus musculus [6], with Mus musculus [8] and with Mus musculus [12] was “Non-toxic” throughout. Moreover, the “Ratio TD50/ED50” value in the series listed under Mus musculus [7] came to 4.4. Further, in the series with Mus musculus [9], the ED50 was 88 mg/kg. Moreover, the result in the series on Mus musculus [10] and with Mus musculus [5] was Active. Besides, the TD50 in series [11] is 387 mg/kg.
In the case of `Cc1ccc(C2CC(=O)Nc3ncnn32)cc1` (centres undefined), the outcome in the series with Mus musculus [1], in the series on Mus musculus [2], with Mus musculus [3] and with Mus musculus [4] was inactive. Moreover, the result in the series on Mus musculus [10] was Active.
As to `O=C1CC(c2ccccc2Br)n2ccnc2N1` (centres undefined), the outcome with Mus musculus [1], in the series with Mus musculus [2], with Mus musculus [3] and in the series on Mus musculus [4] was inactive. Besides, in the series with Mus musculus [10], the result was Active.
Turning to `COc1ccc(C2CC(=O)Nc3ncnn32)cc1` (centres undefined), the result in the series on Mus musculus [1], in the series with Mus musculus [2], with Mus musculus [3], with Mus musculus [4] and in the series on Mus musculus [5] was inactive.
In the case of `O=C1CC(c2ccc(Cl)cc2Cl)n2ncnc2N1` (centres undefined), the result in the series on Mus musculus [1], in the series with Mus musculus [2], with Mus musculus [3], in the series with Mus musculus [10], in the series on Mus musculus [4] and in the series on Mus musculus [5] was inactive.
`O=C1CC(c2ccccc2F)n2c(nc3ccccc32)N1` (centres undefined): the outcome in the series on Mus musculus [1], in the series on Mus musculus [2], with Mus musculus [3], with Mus musculus [10], in the series on Mus musculus [4] and with Mus musculus [5] was inactive.
Turning to `O=C1CC(c2ccccc2Cl)n2ncnc2N1` (centres undefined), the outcome in the series on Mus musculus [1], with Mus musculus [2] and in the series on Mus musculus [4] was inactive. Besides, the Activity result with Mus musculus [6], in the series on Mus musculus [8] and in the series on Mus musculus [12] was “Non-toxic” in each case. Also, the “Ratio TD50/ED50” value in the series listed under Mus musculus [7] amounted to 18.2. Also, the result in the series with Mus musculus [3], in the series with Mus musculus [10] and in the series on Mus musculus [5] was Active. Further, the ED50 with Mus musculus [9] was determined as 25.5 mg/kg. This compound came in with a TD50 in series [11] of 465 mg/kg.
With `O=C1CC(c2ccccc2Cl)n2c(nc3ccccc32)N1` (centres undefined), the result in the series on Mus musculus [1], in the series on Mus musculus [2], in the series on Mus musculus [3], with Mus musculus [10], in the series with Mus musculus [4] and in the series with Mus musculus [5] was inactive.
For the compound `COc1ccccc1C1CC(=O)Nc2ncnn21` (centres undefined), the outcome in the series with Mus musculus [1], in the series with Mus musculus [2], in the series with Mus musculus [3], with Mus musculus [4] and in the series on Mus musculus [5] was inactive.
As to `O=C1CC(c2ccccc2F)n2ncnc2N1` (centres undefined), the outcome with Mus musculus [1], in the series on Mus musculus [2] and in the series with Mus musculus [4] was inactive. Further, the Activity result with Mus musculus [6], in the series with Mus musculus [8] and with Mus musculus [12] was “Non-toxic” throughout. In addition, the “Ratio TD50/ED50” value in the series filed under Mus musculus [7] is reported as 14.4. Besides, the ED50 in the series on Mus musculus [9] was found to be 31.7 mg/kg. Moreover, the outcome in the series with Mus musculus [10] and in the series with Mus musculus [5] was Active. This compound came in with a TD50 in series [11] of 456 mg/kg.
Take `CN1C(=O)CC(c2ccccc2)n2ncnc21` (centres undefined): the result in the series with Mus musculus [1], in the series on Mus musculus [2], with Mus musculus [3] and in the series on Mus musculus [4] was inactive. In the series with Mus musculus [10], the result was Active.
With `O=C1CC(c2ccc(Br)cc2)n2ncnc2N1` (centres undefined), the outcome in the series on Mus musculus [1], with Mus musculus [2], with Mus musculus [3], with Mus musculus [4] and in the series on Mus musculus [5] was inactive.
`O=C1CC(c2ccc(F)cc2)n2ncnc2N1` (centres undefined): the outcome in the series with Mus musculus [1], with Mus musculus [2], in the series on Mus musculus [3], in the series with Mus musculus [4] and with Mus musculus [5] was inactive.
`O=C1CC(c2ccccc2)n2c(nc3ccccc32)N1` (centres undefined): the outcome in the series on Mus musculus [1], in the series with Mus musculus [2], in the series on Mus musculus [3], in the series with Mus musculus [10], with Mus musculus [4] and in the series with Mus musculus [5] was inactive.

In general, ED50 refers to the dose that gives a 50% effect, or the effect in half of the subjects. As a reminder, the TD50 is the 50% point of the dose-response relation for the toxic effect studied. Read a low TD50 as harm at a small dose.
